We go through eleven molecules from article PMC6136361 (Journal of Enzyme Inhibition and Medicinal Chemistry, 2018).

Read-outs that look alike come from different tables or passages of the source.

In assay [1] the test system is HepG-2 cells. As to the kind of experiment: Cytotoxicity, Sulforhodamine-B. The settings on record: Homo sapiens. The class given is cell-based, human.
Assay [2] relates to HCT-116 cells. The assay can be described thus: Cytotoxicity, Sulforhodamine-B. It counts as cell-based. The conditions noted are these: Homo sapiens. In outline: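 SRB viability: cells seeded at 5 × 10^4–10^5/well and left to attach 24 h. Test compound (DMSO, diluted in saline) at 0.001–100 µM for 48 h, four wells per concentration; vehicle-only controls. Fixed cold 50% TCA 1 h at 4 °C, stained 0.4% SRB in 1% acetic acid 30 min, dye solubilised in 10 mM tris base pH 10.5, OD 564 nm. Survival fraction = OD treated/OD control; IC50 from survival-concentration plot; repeated three times.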

Setting [3] is: HepG2, 48 h, read-out: IC50 HepG-2.
Where [4] appears, read: HepG2, read-out: Experimental cytotoxicity pIC50 (converted).
[5] abbreviates: HCT-116, 48 h, read-out: IC50 HCT-116.

Consider `COc1ccc(NCC(=O)Nc2c(C#N)sc(Nc3ccccc3)c2C(=O)Nc2ccc(OC)cc2)cc1` [Compound 9, 5-Cyano-N-(4-methoxyphenyl)-4-[2-(4-methoxyphenyl)amino-acetamido]-2-phenylaminothiophene-3-carboxamide], for which the IC50 in assay [1] (setting [3]) is 14.3 ± 1.23 µM; in assay [1] (setting [4]) it was 14 µM; in assay [2] (setting [5]) it was 21.4 ± 1.92 µM.

As to `COc1ccc(NC(=O)c2c(Nc3ccccc3)sc(C(=O)NN=Cc3ccc(C)cc3)c2NC(C)=O)cc1` [Compound 19, 4-Acetamido-5-[2-(4-methylbenzylidene)hydrazinocarbonyl]-N-(4-methoxyphenyl)-2-phenylaminothiophene-3-carboxamide], the results for the IC50 in assay [1] (setting [3]), in assay [1] (setting [4]) and in assay [2] (setting [5]) were 12.2 ± 1.31 µM, 12.2 µM and 21.4 ± 1.82 µM, respectively.

For the molecule `COc1ccc(NC(=O)c2c(Nc3ccccc3)sc(C#N)c2NC(=O)CNc2ccc(C)cc2)cc1` [Compound 7, 5-Cyano-N-(4-methoxyphenyl)-2-phenylamino-4-[2-(4-methylphenyl)amino-acetamido]thiophene-3-carboxamide], the IC50 was 24.3 ± 1.96 µM in assay [1] (setting [3]), 24 µM in assay [1] (setting [4]) and 18.4 ± 1.23 µM in assay [2] (setting [5]).

Regarding `COc1ccc(NC(=O)c2c(Nc3ccccc3)sc(C#N)c2NC(=O)CNc2ccc(OC)c(OC)c2)cc1` [Compound 13, 5-Cyano-N-(4-methoxyphenyl)-4-[2-(3,4-dimethoxyphenyl)amino-acetamido]-2-phenylaminothiophene-3-carboxamide], the figures for the IC50 in assay [1] (setting [3]), in assay [1] (setting [4]) and in assay [2] (setting [5]) were 15.2 ± 1.62 µM, 15.2 µM and 10.3 ± 1.31 µM, respectively.

As to `COc1ccc(NC(=O)c2c(Nc3ccccc3)sc(C#N)c2NC(=O)CNc2ccccc2Cl)cc1` [Compound 11, 5-Cyano-N-(4-methoxyphenyl)-4-[2-(2-chlorophenyl)aminoacetamido]-2-phenylaminothiophene-3-carboxamide], the IC50 came out at 31.3 ± 3.61 µM in assay [1] (setting [3]) and 52.2 ± 5.54 µM in assay [2] (setting [5]).

With `CNC(=O)c1cc(Oc2ccc(NC(=O)Nc3ccc(Cl)c(C(F)(F)F)c3)cc2)ccn1` [Sorafenib, reference compound], the IC50 in assay [1] (HepG2, read-out: HepG-2 IC50) is 4.43 µM; in assay [2] (HCT-116, read-out: IC50 against HCT-116 cells), 3.22 µM.

For `COc1ccc(NC(=O)c2c(Nc3ccccc3)sc(C#N)c2NC(=O)CNc2ccccc2[N+](=O)[O-])cc1` [Compound 12, 5-Cyano-N-(4-methoxyphenyl)-4-[2-(2-nitrophenyl)amino-acetamido]-2-phenylaminothiophene-3-carboxamide], the IC50 in assay [1] (setting [3]) came to 43.3 ± 4.23 µM; in assay [2] (setting [5]), 60.1 ± 7.41 µM.

As for `COc1ccc(NC(=O)c2c(Nc3ccccc3)sc(C#N)c2NC(=O)CNc2ccc(O)cc2)cc1` [Compound 8, 5-Cyano-N-(4-methoxyphenyl)-4-[2-(4-hydroxyphenyl)amino-acetamido]-2-phenylaminothiophene-3-carboxamide], the IC50 in assay [1] (setting [3]) was 10.4 ± 1.08 µM; in assay [1] (setting [4]) it was 10.4 µM; in assay [2] (setting [5]), 16.2 ± 1.52 µM.

Consider `COc1ccc(NC(=O)c2c(Nc3ccccc3)sc(C(=O)NN=Cc3ccc(Br)cc3)c2NC(C)=O)cc1` [Compound 18, 4-Acetamido-5-[2-(4-bromobenzylidene)hydrazinocarbonyl]-N-(4-methoxyphenyl)-2-phenylaminothiophene-3-carboxamide], for which the values for the IC50 in assay [1] (setting [3]), in assay [1] (setting [4]) and in assay [2] (setting [5]) were 10.1 ± 1.12 µM, 10.4 µM and 7.41 ± 0.62 µM, respectively.

Consider `COc1ccc(NC(=O)c2c(Nc3ccccc3)sc(C#N)c2NC(=O)CNc2ccccc2)cc1` [Compound 4, 5-Cyano-N-(4-methoxyphenyl)-2-phenylamino-4-(2-phenylamino-acetamido)thiophene-3-carboxamide], for which the IC50 in assay [1] (setting [3]) is 74.3 ± 5.98 µM; in assay [2] (setting [5]) it was 64.1 ± 7.51 µM.

As for `COc1ccc(NC(=O)c2c(Nc3ccccc3)sc(C(=O)NN=Cc3ccccc3)c2NC(C)=O)cc1` [Compound 16, 4-Acetamido-5-(2-benzylidenehydrazinocarbonyl)-N-(4-methoxyphenyl)-2-phenylaminothiophene-3-carboxamide], the IC50 is 21.4 ± 2.91 µM in assay [1] (setting [3]), 21 µM in assay [1] (setting [4]) and 19.2 ± 1.46 µM in assay [2] (setting [5]).
